Assay results: ChEMBL document CHEMBL4376862, “Synthesis and evaluation of novel chlorophyll a derivatives as potent photosensitizers for photodynamic therapy” (Eur J Med Chem, 2020)
Active and inactive are the calls of the source. The rule behind the calls is not given here.

Legend:
[1] = Therapeutic index, ratio of TC50 for human A549 cells under dark to IC50 for human A549 cells irradiated with 1 J/cm2 of 650 nanometer laser light; format: toxicity, cell-based; settings: read-out: TI
Method in brief: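 A549 cells (F-12K, 10% FBS, 37 °C, 5% CO2) seeded 24 h, then exposed to 0–10 photosensitizer for 24 h. Dark arm: MTT 48 h later. Light arm: 650 nm laser, 1 J/cm2 (25 mW/cm2, 40 s), then MTT. A570 viability relative to control, triplicate. Ratio = dark TC50 / irradiated IC50.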

[2] = Octanol/water partition coefficient, logP of compound by shake flask method; format: physicochemical
Method in brief: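 Shake-flask method: equilibrium concentrations in octanol and water measured by UV-vis absorbance; log P taken as log of octanol/water concentration ratio (mg/L).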

[3] = Absorption property of compound in DMSO assessed as strong absorption wavelength at 1 x 10^-3 M by UV-spectra analysis; format: physicochemical; settings: 1000 µM
Method in brief: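 Stocks 1 mM in DMSO; spectra run over […] range (units as printed), 300–800 nm in 1 nm steps, room temperature, quartz cuvettes, UV-vis spectrophotometer.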

[4] = Emission property of a compound in DMSO assessed as red shift at 5 uM on excitation with light at 410 to 415 nm by 3D fluorescence spectra analysis; format: physicochemical
Method in brief: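 Stock 1 mM in DMSO, measured at […] (so in the source); excitation scanned 350–640 nm, emission 600–750 nm, 1 nm steps, room temperature, quartz cuvettes; 3D fluorescence matrix spectra recorded.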

[5] = Induction of ROS generation in DMF solution assessed as slope of the photodegradation rate of DPBF at 2 uM followed by irradiation measured every 10 secs by spectrophotometric analysis; format: functional
[6] = Drug uptake in human A549 cells incubated upto 24 hrs by fluorescence spectrophotometer analysis; format: ADME, cell-based; settings: a549, 24 h
Method in brief: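 A549 cells (F-12K, 10% FBS, 37 °C, 5% CO2) grown in 24 wells and exposed to photosensitizer for 0.5, 1, 2, 4, 8, 12 or 24 h; cells harvested by digestion, fluorescence read on a spectrophotometer.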

[7] = Dark toxicity in human A549 cells assessed as reduction in cell viability incubated under dark for 24 hrs measured after 48 hrs by MTT assay; format: cell-based; settings: read-out: TC50
Method in brief: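 A549 cells seeded at 5×10^4 cells/100 µL per well for 24 h, treated in the dark with […] (so in the source) for 24 h; MTT added 4 h, absorbance 570 nm, 48 h later; viability as OD treated/OD control; triplicate, mean ± SD.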

A549 [8] = experiment: Phototoxicity against human A549 cells assessed as reduction in cell proliferation irradiated with 1 J/cm2 of 650 nanometer laser light preincubated for 24 hrs measured after 48 hrs by MTT assay; format: functional, cell-based; settings: A549, light or radiation study
Method in brief: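 A549 cells seeded 5×10^4 cells/100 µL per well, given […] for 24 h, then 650 nm semiconductor laser at 1 J/cm2 (25 mW/cm2, 40 s); MTT 4 h, absorbance 570 nm; viability vs control; triplicate, mean ± SD.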

A549 [9] = experiment: Photodynamic antitumor activity against human A549 cells xenografted in BALB/c nude mouse assessed as decrease in tumor weight at 0.3 mg/kg, iv followed by laser light irradiation at 120 J/cm2 measured after 14 days; format: functional
Method in brief: (§1)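 Male BALB/c nude mice (5–6 weeks, 14–16 g) given 2×10^6 A549 cells s.c. in 0.2 mL PBS; at 6–7 mm tumors randomized into ten groups; drug via tail vein, 650 nm diode laser 120 J/cm2 at 180 mW/cm2 24 h later; caliper volume a×b²/2, followed 14 days.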

[10] = Induction of ROS generation in DMF solution assessed as ROS quantum yield at 2 uM followed by irradiation measured every 10 secs by spectrophotometric analysis; format: functional
Mus musculus [11] = experiment: Phototoxicity in ICR mouse assessed as change in auricles 0.45 mg/kg, iv in presence of 10 mW/cm2 light irradiation for 10 mins upto 7 days measured after 1day of light irradiation by H and E staining based microscopic analysis; format: organism-based; settings: in vivo
Mus musculus [12] = experiment: Phototoxicity in ICR mouse assessed as ear weight at 0.45 mg/kg, iv followed by 10 mW/cm2 light irradiation for 10 mins at 7 days after drug challenge measured after 1 day of light irradiation (13.2 +/- 1.6 mg); format: organism-based; settings: in vivo
Mus musculus [13] = experiment: Phototoxicity in ICR mouse assessed as ear weight at 0.45 mg/kg, iv followed by 10 mW/cm2 light irradiation for 10 mins at 5 days after drug challenge measured after 1 day of light irradiation (reference value: 12.9 +/- 1.4 mg); format: organism-based; settings: in vivo
Mus musculus [14] = experiment: Phototoxicity in ICR mouse assessed as ear weight at 0.45 mg/kg, iv followed by 10 mW/cm2 light irradiation for 10 mins at 3 days after drug challenge measured after 1 day of light irradiation (reference value: 12.8 +/- 1.5 mg); format: organism-based; settings: in vivo
Mus musculus [15] = experiment: Phototoxicity in ICR mouse assessed as ear weight at 0.45 mg/kg, iv followed by 10 mW/cm2 light irradiation for 10 mins at 1 day after drug challenge measured after 1 day of light irradiation (reference value: 12.6 +/- 1.2 mg); format: organism-based; settings: in vivo
Mus musculus [16] = experiment: Phototoxicity in ICR mouse assessed as change in exposed neck skin 0.45 mg/kg, iv in presence of 10 mW/cm2 light irradiation for 10 mins upto 7 days measured after 1day of light irradiation by H and E staining based microscopic analysis; format: organism-based; settings: in vivo
Cavia porcellus [17] = experiment: Phototoxicity in guinea pig assessed as change in left ear weight 4.5 mg/kg, iv followed by 10 mW/cm2 light irradiation for 10 mins measured after 1 day of light irradiation (reference value: 39.2 +/- 1.8 mg); format: organism-based; settings: in vivo
Cavia porcellus [18] = experiment: Phototoxicity in guinea pig assessed as change in right ear weight 4.5 mg/kg, iv followed by 10 mW/cm2 light irradiation for 10 mins measured after 1 day of light irradiation (reference value: 40.4 +/- 2.4 mg); format: organism-based; settings: in vivo
Cavia porcellus [19] = experiment: Phototoxicity in guinea pig assessed as change in back skin weight 4.5 mg/kg, iv followed by 10 mW/cm2 light irradiation for 10 mins measured after 1day of light irradiation (reference value: 72.4 +/- 3.1 mg); format: organism-based; settings: in vivo, 24 h
A549 [20] = experiment: Photodynamic antitumor activity against human A549 cells xenografted in BALB/c nude mouse assessed as increase in tumor tissue damage at 0.3 mg/kg, iv incubated for 24 hrs followed by laser light irradiation at 120 J/cm2 measured up to 14 days; format: functional, organism-based; method in brief: as §1
A549 [21] = experiment: Photodynamic antitumor activity against human A549 cells xenografted in BALB/c nude mouse assessed as reduction in tumor volume at 0.3 mg/kg, iv incubated for 24 hrs followed by laser light irradiation at 120 J/cm2 measured up to 14 days; format: functional, organism-based; method in brief: as §1
A549 [22] = experiment: Photodynamic antitumor activity against human A549 cells xenografted in BALB/c nude mouse assessed as survival time at 0.3 mg/kg, iv incubated for 24 hrs followed by laser light irradiation at 120 J/cm2 measured up to 70 days; format: functional, organism-based
Method in brief: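 Nude mice bearing A549 xenografts, 0.3 mg/kg drug i.v. then 650 nm laser 120 J/cm2 at 180 mW/cm2 after 24 h; survival shown as Kaplan-Meier with log-rank test, n = 5.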

Mus musculus [23] = experiment: Phototoxicity in ICR mouse assessed as change in skin of the backs 0.45 mg/kg, iv in presence of 10 mW/cm2 light irradiation for 10 mins upto 7 days measured after 1 day of light irradiation by H and E staining based microscopic analysis; format: organism-based; settings: in vivo
Cavia porcellus [24] = experiment: Phototoxicity in guinea pig assessed as change in auricles of left ear at 4.5 mg/kg, iv in presence of 10 mW/cm2 light irradiation for 10 mins measured after 1day of light irradiation by H and E staining based microscopic analysis; format: organism-based; settings: in vivo
Cavia porcellus [25] = experiment: Phototoxicity in guinea pig assessed as change in back skin at 4.5 mg/kg, iv in presence of 10 mW/cm2 light irradiation for 10 mins measured after 1day of light irradiation by H and E staining based microscopic analysis; format: organism-based; settings: in vivo

| logP [2] | Activity [3] | Activity [4] [nm] | Drug uptake [6] | SMILES | selectivity ratio [1] | K [5] [s⁻¹] | CC50 at 24 h [7] [nM] | IC50 (A549 [8]) [nM] | Activity (A549 [9]) [g] | Ratio [10] | Activity (Mus musculus [11]) | Activity (Mus musculus [12]) [mg] | Activity (Mus musculus [13]) [mg] | Activity (Mus musculus [14]) [mg] | Activity (Mus musculus [15]) [mg] | Activity (Mus musculus [16]) | Activity (Cavia porcellus [17]) [mg] | Activity (Cavia porcellus [18]) [mg] | Activity (Cavia porcellus [19]) [mg] | other results |
| --- | --- | --- | --- | --- | --- | --- | --- | --- | --- | --- | --- | --- | --- | --- | --- | --- | --- | --- | --- | --- |
| 2.67 | 660 to 670 nm | 661 to 669 | Active | CCCCCCOC(C)c1c(C)c2cc3nc(c4c5[nH]c(cc6nc(cc1[nH]2)C(C)=C6CC)c(C)c5C(=O)C4)[C@@H](CCC(=O)NCC(=O)CCC(=O)O)[C@@H]3C (stereo partly specified) | 12.6 | 0.0363 | 1010 | 80 | 0 | 1.81 | – | – | – | – | – | – | – | – | – | – |
| 3.77 | Active | 661 to 669 | – | C=Cc1c(C)c2cc3nc(c4c5[nH]c(cc6nc(cc1[nH]2)C(C)=C6CC)c(C)c5C(=O)C4)[C@@H](CCC(=O)O)[C@@H]3C [PYROPHEOPHORBIDE A] | – | 0.0081 | – | – | – | 0.405 | Non-Toxic | 13.3 | 13.2 | 12.7 | 13.1 | Non-Toxic | 57.2 | 59.2 | 100.3 | – |
| – | – | 661 to 669 | – | CCCCCCOC(C)c1c(C)c2cc3nc(c4c5[nH]c(cc6nc(cc1[nH]2)C(C)=C6CC)c(C)c5C(=O)C4)[C@@H](CCC(=O)O)[C@@H]3C (stereo partly specified) [HPPH] | 5.91 | 0.0357 | 1950 | 330 | 0.0212 | 1.78 | Non-Toxic | 13.2 | 13.1 | 13.3 | 12.8 | Non-Toxic | 42.6 | 42.2 | 74.1 | Activity (A549 [20]): Active; Activity (A549 [21]): Active; Activity (A549 [22]): Active; Activity (Mus musculus [23]): Non-Toxic; Activity (Cavia porcellus [24]): Non-Toxic; Activity (Cavia porcellus [25]): Non-Toxic |

Second part, the compound before the results:

| SMILES | logP [2] | Activity [3] | Activity [4] [nm] | Drug uptake [6] | selectivity ratio [1] | K [5] [s⁻¹] | CC50 at 24 h [7] [nM] | IC50 (A549 [8]) [nM] | Activity (A549 [9]) [g] | Ratio [10] | Activity (Mus musculus [11]) | Activity (Mus musculus [12]) [mg] | Activity (Mus musculus [13]) [mg] | Activity (Mus musculus [14]) [mg] | Activity (Mus musculus [15]) [mg] | Activity (Mus musculus [16]) | Activity (Cavia porcellus [17]) [mg] | Activity (Cavia porcellus [18]) [mg] | Activity (Cavia porcellus [19]) [mg] | other results |
| --- | --- | --- | --- | --- | --- | --- | --- | --- | --- | --- | --- | --- | --- | --- | --- | --- | --- | --- | --- | --- |
| CCCOC(C)c1c(C)c2cc3nc(c4c5[nH]c(cc6nc(cc1[nH]2)C(C)=C6CC)c(C)c5C(=O)C4)[C@@H](CCC(=O)NCC(=O)CCC(=O)O)[C@@H]3C (stereo partly specified) | 2.34 | 660 to 670 nm | 661 to 669 | Active | 5.32 | 0.018 | 2660 | 500 | 0.0495 | 0.9 | – | – | – | – | – | – | – | – | – | – |
| CCC1=C(C)c2cc3[nH]c(cc4nc(c5c6[nH]c(cc1n2)c(C)c6C(=O)C5)[C@@H](CCC(=O)NCC(=O)CCC(=O)O)[C@@H]4C)c(C)c3C(C)OCCOC (stereo partly specified) | 1.82 | 660 to 670 nm | 661 to 669 | Active | 7.43 | 0.0162 | 5650 | 760 | 0.2431 | 0.81 | – | – | – | – | – | – | – | – | – | – |
